Measurements: ChEMBL document CHEMBL1123255, “Synthesis of Pro-Leu-Gly-NH2 analogues modified at the prolyl residue and evaluation of their effects on the receptor binding activity of the central dopamine receptor agonist, ADTN” (J Med Chem, 1986)
Square brackets hold non-standard residues; d marks the D form. Peptide text beside a SMILES is read from it. pGlu = O=C1CC[C@@H](C(=O)O)N1; Pip = O=C(O)[C@@H]1CCCCN1; Thz = O=C(O)[C@@H]1CSCN1; Aze = O=C(O)[C@@H]1CCN1

Assays:
Format in all cases: protein assay
[1] = target: T1, Dopamine receptor (Bos taurus) (UniProt Q95136+P20288); assay: Compound was tested for enhancement of the binding of [3H]ADTN to dopamine receptors at concentration of 1 nM
How it was run: (§1)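 Bovine caudate homogenized in 50 mM Tris-HCl pH 7.7, centrifuged twice at 40000g, resuspended in 50 mM Tris pH 7.1 with 0.1% ascorbate, 120 mM NaCl, 5 mM KCl, 2 mM CaCl2, 10 μM pargyline. 0.4-0.6 mg protein, 8 nM [3H]ADTN, peptide at 1, 10 or 100 nM; 10 min, 37 °C, triplicate; GF/B filtration, scintillation counting. Specific binding defined with 1 μM (d)-butaclamol; % enhancement over no-drug basal.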

[2] = target: T1, Dopamine receptor (Bos taurus); assay: Compound was tested for enhancement of the binding of [3H]-ADTN to dopamine receptors at concentration of 10 nM; how it was run: as §1
[3] = target: T1, Dopamine receptor (Bos taurus); assay: Compound was tested for enhancement of the binding of [3H]ADTN to dopamine receptors at concentration of 100 nM; how it was run: as §1

With `CC(C)C[C@H](NC(=O)[C@@H]1C=CCN1)C(=O)NCC(N)=O` the Enhancement [1] was 12.4%, the Enhancement [2] was 40% and the Enhancement [3] was 55%.

`CC(C)C[C@H](NC(=O)[C@H]1C=CCN1)C(=O)NCC(N)=O` gave an Enhancement [1] of 9.5%, an Enhancement [2] of 13% and an Enhancement [3] of 14.4%.

`CC(C)C[C@H](NC(=O)[C@@H]1CCN1)C(=O)NCC(N)=O` (H-[Aze]-Leu-Gly-NH2) was tested, and the Enhancement [1] was 19%, the Enhancement [2] was 40% and the Enhancement [3] was 42%.

Compound `CC(C)C[C@H](NC(=O)[C@@H]1CCCCN1)C(=O)NCC(N)=O` (H-[Pip]-Leu-Gly-NH2) has an Enhancement [1] of 17%, an Enhancement [2] of 38.7% and an Enhancement [3] of 58.7%.

In the case of `CC(C)C[C@H](NC(=O)[C@@H]1CSCN1)C(=O)NCC(N)=O` (H-[Thz]-Leu-Gly-NH2), the Enhancement [1] is reported as 7%, the Enhancement [2] is reported as 8.5% and the Enhancement [3] is reported as 9.5%.

Work on `CC(C)C[C@H](NC(=O)[C@@H]1CCC(=O)N1)C(=O)NCC(N)=O` ([pGlu]-Leu-Gly-NH2) yielded an Enhancement [1] of 13.5%, an Enhancement [2] of 26.5% and an Enhancement [3] of 36.4%.

Work on `CC(C)C[C@H](NC(=O)[C@@H]1CCCN1)C(=O)NCC(N)=O` (stereo in doubt; 1) yielded an Enhancement [1] of 16%, an Enhancement [2] of 28% and an Enhancement [3] of 46.2%.

Work on `CC(C)C[C@H](NC(=O)[C@@H]1CCCN1)C(=O)NCC(N)=O` (stereo in doubt; 2) yielded an Enhancement [1] of 18%, an Enhancement [2] of 25% and an Enhancement [3] of 33%.
